Data taken from ChEMBL document CHEMBL2311390, “Synthesis and preliminary evaluation of pharmacological properties of some piperazine derivatives of xanthone” (Bioorg Med Chem, 2013).

Columns and labels:
Rattus norvegicus [1] = experiment: Cardiotoxicity in Wistar rat assessed as QT interval at 10 mg/kg, iv after 5 mins by ECG analysis; assay type: toxicity, organism-based; set-up: dose 10 mg/kg, route intravenous; conditions: in vivo
Outline: (§1)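 Male normotensive Wistar rats, 170–350 g, six per group. Compound given iv at a constant volume of 1 mL/kg. ECG was recorded just before dosing and at 1, 5 and 15 min after. PQ, QRS and QT intervals and heart rate were read from the trace. Groups were compared by one-way ANOVA.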

Rattus norvegicus [2] = experiment: Hypotensive activity in normotensive Wistar rat assessed as reduction of systolic blood pressure at 1.25 mg/kg, iv after 60 mins; assay type: functional, Artery
Outline: (§2)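 Male normotensive Wistar rats (170–350 g) anaesthetised with thiopental 75 mg/kg ip; right carotid artery cannulated with heparinised saline-filled polyethylene tubing for pressure recording. After a 5 min stabilisation, compound given into the caudal vein at 1 mL/kg. Systolic pressure is recorded at 0, 5, 10, 20, 30 and 60 min, and the data are reported as mean ± SEM of five to six animals, with one-way ANOVA.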

Rattus norvegicus [3] = experiment: Hypotensive activity in normotensive Wistar rat assessed as reduction of systolic blood pressure at 1.25 mg/kg, iv after 20 mins; assay type: functional, Artery; outline: as §2
Rattus norvegicus [4] = experiment: Cardiotoxicity in Wistar rat assessed as QRS interval at 5 mg/kg, iv after 15 mins by ECG analysis; assay type: toxicity, organism-based; set-up: dose 5 mg/kg, route intravenous; conditions: in vivo, 0.25 h; outline: as §1
Rattus norvegicus [5] = experiment: Cardiotoxicity in Wistar rat assessed as hear beats per min at 5 mg/kg, iv after 10 mins by ECG analysis; assay type: toxicity, organism-based; set-up: dose 5 mg/kg, route intravenous; conditions: in vivo
[6] = Displacement of [3H]CGP-12177 from beta1-adrenergic receptor in rat cerebral cortex by liquid scintillation counting; assay type: tissue-based
Outline: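 Rat cerebral cortex was homogenised in ice-cold 50 mM Tris-HCl pH 7.6 and spun at 20,000 g for 20 min at 0–4 °C, then washed once. Radioligands: [3H]prazosin 0.2 nM for α1, [3H]clonidine 2 nM for α2, [3H]CGP-12177 0.2 nM for β1. Test compounds were run at 7–8 concentrations from 10^-11 to 10^-4 M. Nonspecific binding was defined with phentolamine (α1), clonidine (α2) or propranolol (β1). Counting was by liquid scintillation, in duplicate. Ki was derived by Cheng–Prusoff from 2–3 experiments.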

Rattus norvegicus [7] = experiment: Hypotensive activity in normotensive Wistar rat assessed as reduction of diastolic blood pressure at 2.5 mg/kg, iv after 60 mins; assay type: functional, Artery
Outline: (§3)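 Male normotensive Wistar rats (170–350 g) were anaesthetised with thiopental 75 mg/kg ip. The right carotid artery was cannulated with heparin-saline tubing for pressure recording. After a 5 min stabilisation, compound was injected into a caudal vein at 1 mL/kg. Systolic and diastolic pressure were followed up to 60 min. Data are means ± SEM of 5–6 animals, compared by one-way ANOVA.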

Rattus norvegicus [8] = experiment: Hypotensive activity in normotensive Wistar rat assessed as reduction of diastolic blood pressure at 2.5 mg/kg, iv after 20 mins; assay type: functional, Artery; outline: as §3
Rattus norvegicus [9] = experiment: Hypotensive activity in normotensive Wistar rat assessed as reduction of diastolic blood pressure at 2.5 mg/kg, iv after 30 mins; assay type: functional, Artery; outline: as §3
Rattus norvegicus [10] = experiment: Hypotensive activity in normotensive Wistar rat assessed as reduction of diastolic blood pressure at 2.5 mg/kg, iv after 10 mins; assay type: functional, Artery; outline: as §3
Rattus norvegicus [11] = experiment: Hypotensive activity in normotensive Wistar rat assessed as reduction of systolic blood pressure at 2.5 mg/kg, iv after 60 mins; assay type: functional, Artery; outline: as §3
Rattus norvegicus [12] = experiment: Hypotensive activity in normotensive Wistar rat assessed as reduction of diastolic blood pressure at 2.5 mg/kg, iv after 5 mins; assay type: functional, Artery; outline: as §3
Rattus norvegicus [13] = experiment: Hypotensive activity in normotensive Wistar rat assessed as reduction of systolic blood pressure at 2.5 mg/kg, iv after 30 mins; assay type: functional, Artery; outline: as §3
Rattus norvegicus [14] = experiment: Hypotensive activity in normotensive Wistar rat assessed as reduction of systolic blood pressure at 2.5 mg/kg, iv after 10 mins; assay type: functional, Artery; outline: as §3
Rattus norvegicus [15] = experiment: Hypotensive activity in normotensive Wistar rat assessed as reduction of systolic blood pressure at 2.5 mg/kg, iv after 20 mins; assay type: functional, Artery; outline: as §3
Rattus norvegicus [16] = experiment: Hypotensive activity in normotensive Wistar rat assessed as reduction of systolic blood pressure at 2.5 mg/kg, iv after 5 mins; assay type: functional, Artery; outline: as §3

Cl.Cl.Cl.O=c1c2ccc(Cl)cc2oc2c(OCC(O)CN3CCN(CCOc4ccccc4)CC3)cccc12 (racemic) showed an Activity (Rattus norvegicus [1]) of 54.4 ms, an Activity (Rattus norvegicus [2]) of 114.8 mmHg and an Activity (Rattus norvegicus [3]) of 110.8 mmHg.
Molecule Cl.Cl.Cl.O=c1c2ccc(Cl)cc2oc2c(OCC(O)CN3CCN(C/C=C/c4ccccc4)CC3)cccc12 (racemic) has an Activity (Rattus norvegicus [4]) of 20.3 ms, an Activity (Rattus norvegicus [5]) of 324.3 bpm and a Ki [6] of 43 µM. It also gave an Activity (Rattus norvegicus [7]) of 108.6 mmHg, an Activity (Rattus norvegicus [8]) of 110.4 mmHg and an Activity (Rattus norvegicus [9]) of 110.8 mmHg. The Activity (Rattus norvegicus [10]) was 110.6 mmHg, the Activity (Rattus norvegicus [11]) was 126.8 mmHg and the Activity (Rattus norvegicus [12]) was 103.2 mmHg. For the same molecule, the Activity (Rattus norvegicus [13]) was 129.8 mmHg, the Activity (Rattus norvegicus [14]) was 133 mmHg and the Activity (Rattus norvegicus [15]) was 130.8 mmHg. It also gave an Activity (Rattus norvegicus [16]) of 125 mmHg.
Work on Cl.Cl.Cl.O=c1c2ccc(Cl)cc2oc2c(OCC(O)CN3CCN(Cc4ccccc4)CC3)cccc12 (racemic) yielded an Activity (Rattus norvegicus [1]) of 74 ms, an Activity (Rattus norvegicus [7]) of 134.2 mmHg and an Activity (Rattus norvegicus [8]) of 134.5 mmHg. It also gave an Activity (Rattus norvegicus [9]) of 134.2 mmHg, an Activity (Rattus norvegicus [10]) of 132.2 mmHg and an Activity (Rattus norvegicus [11]) of 151.2 mmHg. The Activity (Rattus norvegicus [12]) was 128.7 mmHg, the Activity (Rattus norvegicus [13]) was 152.2 mmHg and the Activity (Rattus norvegicus [14]) was 149.5 mmHg. It also gave an Activity (Rattus norvegicus [15]) of 152.5 mmHg and an Activity (Rattus norvegicus [16]) of 147.2 mmHg.
Work on Cl.Cl.O=c1c2ccccc2oc2c(OCC(O)CN3CCN(C/C=C/c4ccccc4)CC3)cccc12 (racemic) yielded an Activity (Rattus norvegicus [4]) of 24 ms, an Activity (Rattus norvegicus [5]) of 311.3 bpm and a Ki [6] of 5.2 µM. It also gave an Activity (Rattus norvegicus [7]) of 105 mmHg, an Activity (Rattus norvegicus [8]) of 114 mmHg and an Activity (Rattus norvegicus [9]) of 110.8 mmHg. It also gave an Activity (Rattus norvegicus [10]) of 117.2 mmHg, an Activity (Rattus norvegicus [11]) of 125.6 mmHg and an Activity (Rattus norvegicus [12]) of 118.4 mmHg. For the same molecule, the Activity (Rattus norvegicus [13]) was 132.6 mmHg, the Activity (Rattus norvegicus [14]) was 144.2 mmHg and the Activity (Rattus norvegicus [15]) was 139.8 mmHg. For the same molecule, the Activity (Rattus norvegicus [16]) was 144.2 mmHg.
